pEC50: −log10 of the molar value.
Columns and labels:
Format in all cases: functional
Cavia porcellus = organism: Cavia porcellus; test: Percent conversion of total labeled nucleotides to cyclic AMP, determined in guinea pig cerebral cortical vesicular entities at 200 uM concentration
Outline: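 Gray-matter cortex slices from male NIH guinea pigs (300 g) homogenized in O2/CO2-gassed KRB, pH 7.4. The 1000g pellet was labeled with [3H]adenine for 30 min at 37 °C, washed, post-incubated 15 min at 37 °C, and aliquoted. Aliquots were equilibrated 10 min at 37 °C, then given compound at 200 μM for 10 min at 30 °C and stopped with TCA. Read-out is labeled cAMP as percent of total labeled adenine nucleotides, reported as mean ± SEM.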

Rattus norvegicus = organism: Rattus norvegicus; test: Concentration required to activate rat cerebral cortical adenylate cyclase activity elicited by 200 uM forskolin
Outline: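 Fresh crude cortical membranes from male Sprague-Dawley rats (150-175 g). Incubated in 50 mM Tris-HCl pH 7.5 with 1.0 mM IBMX, 5 mM MgCl2, 0.1 mM ATP plus [α-32P]ATP, 0.2 mM EGTA, and a creatine phosphate/creatine kinase regenerating system. About 100 μg protein per assay, 30 °C for 10 min, stopped with TCA, [32P]cAMP isolated. Run in triplicate. EC50 taken from ≥2 curves over 0.01–200 μM. Where full activation was not reached, EC50 is the concentration giving 50% of the maximal activity with 200 μM forskolin.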

Oryctolagus cuniculus = organism: Oryctolagus cuniculus; test: Percent stimulation of adenylate cyclase determined in rabbit heart membranes at 5 uM of compound as compared to 5 uM of forskolin; conditions: Membrane

SMILES | Conversion (Cavia porcellus) [%] | pEC50 (Rattus norvegicus) | Stimulation (Oryctolagus cuniculus) [%]
C=C[C@@]1(C)CC(=O)[C@@]2(O)[C@H](O1)C(O)C(O)[C@H]1C(C)(C)CC[C@H](O)C12C (some centres undefined) | 1.37 | 4.70 | 51
C=C[C@@]1(C)CC(=O)[C@@]2(O)[C@H](O1)C(OC(C)=O)C(OC(C)=O)[C@H]1C(C)(C)CC[C@H](OC(C)=O)C12C (some centres undefined) | 0.47 | < 3.70 | 20
C=C[C@@]1(C)CC(=O)[C@@]23OS(=O)O[C@H]4CCC(C)(C)[C@H](C(O)C(OC(C)=O)[C@H]2O1)C43C (some centres undefined) | 1.2 | < 3.70 | 28
C=C[C@@]1(C)CC(=O)[C@@]2(O)[C@H](O1)C(OC=O)C(O)[C@H]1C(C)(C)CC[C@H](O)C12C (some centres undefined) | 0.47 | 3.82 | 52
C=C[C@@]1(C)CC(=O)[C@@]2(O)[C@H](O1)C(OC(C)=O)C(=O)[C@H]1C(C)(C)CCC(=O)C12C (some centres undefined) | 0.17 | – | 0
C=C[C@@]1(C)C[C@@H](O)[C@H]2[C@H](O1)C(O)C(O)[C@H]1C(C)(C)CC[C@H](O)C21C (some centres undefined) | 0.41 | – | 1.6
C=C[C@@]1(C)CC(=O)[C@@]2(O)[C@H](O1)C(OC(C)=O)C(O)[C@H]1C(C)(C)CC[C@H](O)C12C (some centres undefined) | 4.4 | 5.10 | 100
CC(=O)OC1C(O)[C@H]2C(C)(C)CC[C@H](O)C2(C)[C@@]23OC(CO)[C@@](C)(CC2=O)O[C@H]13 (some centres undefined) | 0.18 | – | 0
CC(=O)OC1C(O)[C@H]2C(C)(C)CC[C@H](O)C2(C)[C@@]2(O)C(=O)C[C@](C)(C3CO3)O[C@H]12 (some centres undefined) | 0.22 | – | 5
C=C[C@@]1(C)CC(=O)[C@@]2(O)[C@H](O1)C(OC(C)=O)C(O)[C@H]1C(C)(C)CCC(=O)C12C (some centres undefined) | 0.76 | 3.70 | 47
C=C[C@@]1(C)CC(=O)[C@@]2(O)[C@H](O1)C(OC(=O)c1cc(OC)c(OC)c(OC)c1)C(O)[C@H]1C(C)(C)CC[C@H](O)C12C (some centres undefined) | 0.26 | < 4.60 | 31
C=C[C@@]1(C)CC(=O)[C@@]2(O)[C@H](O1)C(OC(=O)N(CC)CC)C(O)[C@H]1C(C)(C)CC[C@H](O)C12C (some centres undefined) | 0.84 | 3.70 | 59
C=C[C@@]1(C)CC(=O)[C@@]23OC(=O)O[C@H]4CCC(C)(C)[C@H](C5OC(=O)OC5[C@H]2O1)C43C (some centres undefined) | 0.25 | – | 1
CC[C@@]1(C)CC(=O)[C@@]2(O)[C@H](O1)C(OC(C)=O)C(O)[C@H]1C(C)(C)CC[C@H](O)C12C (some centres undefined) | 0.97 | 4.00 | 49
C=C[C@@]1(C)CC(=O)[C@@]2(O)[C@H](O1)C(OS(=O)(=O)c1ccc(C)cc1)C(O)[C@H]1C(C)(C)CC[C@H](O)C12C (some centres undefined) | 0.16 | < 4.60 | 5
C=C[C@@]1(C)CC(=O)[C@@]2(O)[C@H](O1)C(OC(=O)OCC)C(O)[C@H]1C(C)(C)CC[C@H](O)C12C (some centres undefined) | 4.01 | 5.10 | 60
C=C[C@@]1(C)CC(=O)[C@@]2(O)[C@H](O1)C(OC(=O)CC)C(O)[C@H]1C(C)(C)CC[C@H](O)C12C (some centres undefined) | 1.07 | 4.82 | 67
C=C[C@@]1(C)CC(=O)[C@H]2[C@H](O1)C(OC(C)=O)C(O)[C@H]1C(C)(C)CCCC21C (some centres undefined) | 0.18 | – | 1
C=C[C@@]1(C)C[C@H](O)[C@@]2(O)[C@H](O1)C(OC(C)=O)C(O)[C@H]1C(C)(C)CC[C@H](O)C12C (some centres undefined) | 0.97 | 4.30 | 49
C=C[C@@]1(C)CC(=O)[C@H]2[C@H](O1)C(OC(C)=O)C(O)[C@H]1C(C)(C)CC[C@H](O)C21C (some centres undefined) | 0.84 | 4.00 | 46

Reference: ChEMBL document CHEMBL1122456, “Structure-activity relationships for activation of adenylate cyclase by the diterpene forskolin and its derivatives” (J Med Chem, 1983)
